These results are taken from article PMC10237409 (Neuro-Oncology, 2022).

Read-outs that look alike come from different tables or passages of the source.

A short description of data set [1]: Safety: treatment-related adverse events. The format is in vivo, human. The gist of the method:
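AEs were coded with MedDRA 24.0 and graded by NCI CTCAE 5.0. They were reported separately for the preoperative period (30 mg/day days 1–4, until maintenance start) and for postoperative maintenance (45 mg/day 4 days on/24 days off per 28-day cycle, onward). Maintenance continued until progression, unacceptable toxicity or consent withdrawal.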

The conditions of data set [2]: stated without reference; cited from earlier work.
The format of data set [3] is in vivo. The settings on record: human, plasma, oral, 30 mg/day; for AUC(0-t): GM AUC0-24, plasma; for Cmax: GM Cmax; for Tmax: Median tmax (range). The gist of the method:
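Patients took 30 mg/day orally on days 1–4 before resection. Plasma was sampled at multiple time points through cycle 1 and at surgery, then assayed by LC-MS/MS (High Assay Range). Cmax, tmax, AUC and t½ came from non-compartmental analysis and were summarised as geometric means.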

The subject of data set [4] is HEXIM1 mRNA. Briefly: HEXIM1 mRNA in whole blood. The following applies: 72–96 h after the first preoperative dose, 30 mg/day. The format is in vivo, human. The essentials: (§1)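 Patients took 30 mg/day orally on days 1–4 before salvage resection. Blood samples for pharmacodynamics were drawn at multiple time points through cycle 1 and at surgery. CCR1 and HEXIM1 expression in blood was measured by RNA-Seq.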

The subject of data set [5] is CCR1 mRNA. Nature of the data set: CCR1 mRNA in whole blood. The following applies: after the fourth preoperative dose, 30 mg/day; mean (SD ± 28.5). The format is in vivo, human. The gist of the method:
as §1

Data set [6] is classed as in vivo, human. The essentials: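 Patients took 30 mg/day orally on days 1–4, with salvage resection planned 6–24 h after the day 4 dose. Resected tumour (contrast-enhancing and non-enhancing where possible), CSF and time-matched plasma were collected during surgery. Results were summarised as geometric means. Free tissue concentration and unbound partition coefficient were estimated from plasma protein binding and tissue binding.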

Data set [7] deals with advanced cancers, including high-grade gliomas. The following applies: 45 mg/day 4 days on/24 days off per 28-day cycle; cited from earlier work.
The test system of data set [8] is glioblastoma. The settings on record: cited from earlier work.
The subject of data set [9] is orthotopic glioblastoma. The following applies: cited from earlier work.
Setting [10] is: postoperative maintenance 45 mg/day 4 days on/24 days off, n = 16.
Where [11] appears, read: preoperative 30 mg/day days 1–4, n = 20.

Turning to `Cn1cc(-c2cc(S(C)(=O)=O)ccc2OCC2CC2)c2ccccc2c1=O` [Trotabresib], in [1] (overall study), the “Serious TRAEs” value is “No serious TRAEs” and the “Treatment discontinuation due to AEs” value is “No patients discontinued treatment due to AEs”. In data set [1] (setting [10]), the “Any TRAE, any grade, patients” value was found to be 100%; the “Asthenia, grade 3/4 TRAE, number of patients” value is on record as 1 patient; the “Thrombocytopenia, grade 3/4 TRAE, number of patients” value was 5 patients. Moreover, the “Dose reduction due to thrombocytopenia, number of patients” value in data set [1] (postoperative treatment period, 45 mg/day) was determined as 1 patient. For the same compound, in data set [1] (postoperative treatment period, 45 mg/day, thrombocytopenia in 2, pancreatitis in 1), the “Dose interruptions due to AEs, number of patients” value stood at 3 patients. In [1] (preoperative 30 mg/day days 1–4), the “Surgery delayed or canceled due to an AE” value is listed as “No patients”. For the same compound, in data set [1] (setting [11]), the “ALT increased, grade 3/4 TRAE, number of patients” value was found to be 1 patient; the “Any TRAE, any grade, patients” value was found to be 60%; the “Any TRAE, grade 3/4, patients” value was 10%; the “Lymphopenia, grade 3/4 TRAE, number of patients” value turned out to be 1 patient. Moreover, the “Thrombocytopenia, grade 1/2, patients” value in data set [1] (setting [11]) was 25%. The Lipophilicity result in data set [2] is listed as “high lipophilicity”. In [3], the half-life (in general, the time in which the quantity being followed falls by half) is 46 h. Moreover, in data set [3] (cycle 1 day 1, GM (% GCV)), the AUC(0-t) (commonly the area under the concentration-time curve up to a stated or last time point) is 5080 ng·h/mL and the highest level (Cmax) was 392 ng/mL. In addition, in data set [3] (cycle 1 day 4, GM (% GCV)), the AUC(0-t) is 11200 ng·h/mL and the concentration peaked (Cmax) at 720 ng/mL. For the same compound, the Tmax (commonly the time from dosing to the highest level) in data set [3] (cycle 1 day 1) came to 1.5 h. The Tmax in data set [3] (cycle 1 day 4) was 1.9 h. In addition, the “Blood levels of HEXIM1 mRNA versus baseline” value in data set [4] was “increased from baseline in all patients”. For the same compound, the “Blood levels of CCR1 mRNA, % of baseline levels” value in data set [5] was determined as 45.8%. In data set [6] (after 30 mg/day days 1–4, n = 19), the “Plasma concentration at the time of surgery, GM (% GCV)” value stood at 1020 nM. In data set [6] (calculated, n = 20, GM (% GCV)), the “GM free (tissue binding-corrected) trotabresib concentration in brain tissue” value is 0.028 µM. For the same compound, the “CSF concentration, GM (% GCV)” value in data set [6] (n = 13) was 0.14 µM. Further, the “Brain tumor tissue concentration, GM (% GCV)” value in data set [6] (resected tissue after 30 mg/day days 1–4, n = 20) came to 0.74 µM. For the same compound, the “Prolonged progression-free survival (PFS) in some patients” value in data set [7] was “up to 3 years”.

Consider `Cc1sc2c(c1C)C(c1ccc(Cl)cc1)=N[C@@H](CC(=O)Nc1ccc(O)cc1)c1nnc(C)n1-2` [OTX015], for which the “Clinical efficacy (study outcome)” value in data set [8] was “lack of efficacy”. Further, the Antitumor activity result in data set [9] is listed as “showed antitumor activity”. In addition, in [9] (markedly lower concentrations in peritumoral and distant brain tissue), the “Penetration of brain tumor tissue” value is “high penetration of brain tumor tissue”.
